PRMT1 FP inh = blocks human protein arginine methyltransferase 1 | Q99873 | recombinant PRMT1, activity-based probe fluorescence polarization | inhibition, % at 2.79 µM | 370,000 compounds, 1.3% hits | AID 652257;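 active = inhibition above about 21% made by adding two undisclosed values, limit read from the data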
TCR CD3 inh = inhibitors of human TCR-CD3 interaction | TAMRA-labeled TCR probe fluorescence, biochemical | inhibition, % at 9.4 µM | 360,000 compounds, 0.37% hits | AID 651800; in the data active = inhibition above about 19%;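 note: recombinant mutant TCR 2C K166C tagged with TAMRA read by polarization; 0% = receptor in buffer alone and 100% = receptor with positive control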
rCAG RNA binder = binds r(CAG) RNA repeats; 370,000 compounds, 1.3% hits; inhibition, % at 3 µM; r(CAG) RNA repeat, TO-PRO-1 dye displacement fluorescence;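 active = inhibition above the plate cutoff, the mean of all test compounds on that plate plus 3 SD, cut at about 35% in these data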;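 note: 0% = DMSO alone and 100% = 100 µM mitoxantrone as full dye displacement; higher means more dye released from RNA so lower well fluorescence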
SIAE primary = inhibitors of human sialic acid acetylesterase SIAE | SIAE FP-Rh probe binding, fluorescence polarization | inhibition, % at 9.66 µM | 370,000 compounds, 0.69% hits | AID 1053197;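 active = inhibition above a cutoff: mean of compounds within the control limits plus 3 SD of those, cut at about 17% in these data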;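 note: 0% = plate median of compound wells and 100% = probe without SIAE protein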
HTRA1 inh = HTRA1 (human) protease inhibition. Q92743. 340,000 compounds, 0.5% hits. recombinant HTRA1, FP-rhodamine activity-based probe, fluorescence polarization. inhibition, % at 5.96 µM. AID 504803; in the data active = inhibition above about 36%;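 note: 0% = enzyme with DMSO and 100% = wells lacking enzyme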
Target sequence (Q92743 whole entry, looked up): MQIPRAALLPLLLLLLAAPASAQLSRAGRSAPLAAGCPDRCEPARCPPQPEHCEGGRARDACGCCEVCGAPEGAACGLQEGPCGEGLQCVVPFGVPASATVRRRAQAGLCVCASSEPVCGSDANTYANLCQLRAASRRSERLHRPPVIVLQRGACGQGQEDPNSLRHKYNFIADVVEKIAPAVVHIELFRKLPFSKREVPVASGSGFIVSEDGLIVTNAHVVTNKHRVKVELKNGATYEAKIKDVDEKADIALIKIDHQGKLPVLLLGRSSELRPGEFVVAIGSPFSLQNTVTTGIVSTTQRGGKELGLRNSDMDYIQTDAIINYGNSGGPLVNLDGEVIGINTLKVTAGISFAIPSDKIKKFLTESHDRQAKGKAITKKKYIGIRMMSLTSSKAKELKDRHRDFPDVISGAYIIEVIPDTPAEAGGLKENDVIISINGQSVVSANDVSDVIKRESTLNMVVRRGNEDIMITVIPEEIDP
mABHD4 FP = inhibits mouse alpha/beta hydrolase domain 4; inhibition, % at 8.92 µM; Q8VD66; 370,000 compounds, 0.54% hits; AID 720543; purified mABHD4, FP-Rh probe fluorescence polarization;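 active = inhibition exceeding the mean over every tested compound plus 3 SD, cut at about 30% in these data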;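 note: 0% = plate median of compound wells and 100% = S159A mutant with DMSO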
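Assay system: mouse ABHD4 enzyme, wild type / Also added: fluorescent activity-based probe FP-Rh / Doses: single nominal dose of 8.92 µM, 0.89% DMSO final / Timing: 45 min compound pre-incubation plus 60 min probe step, 25 °C / Signal: FP readout, ex 525 nm / em 598 nm / Control set: S159A mutant/DMSO as 100%, compound-well median as 0%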
rCAG binder conf = r(CAG) RNA repeat binding, confirmation; TO-PRO-1 dye displacement fluorescence; 4,300 compounds, 70% hits; shares compounds with rCAG RNA binder; AID 652065; inhibition, % at 3 µM;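 active = inhibition above a per-plate cutoff, the mean inhibition of sample wells plus 3 SD, cut at about 35% in these data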;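 note: loss of TO-PRO-1 fluorescence as compound displaces dye from 1x1 AA loop RNA; 0% = DMSO only wells and 100% = 100 µM mitoxantrone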
DNA CAG counter = DNA CAG dye complex inhibition counter-screen; shares compounds with rCAG RNA binder; d(CAG) DNA oligo TO-PRO-1 dye displacement, fluorescence; inhibition, % at 3 µM; 4,300 compounds, 94% hits; AID 652068;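 active = inhibition above its plate's cutoff, the mean test-well inhibition plus 3 SD, cut at about 4.8% in these data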;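 note: 0% = DNA dye mix with DMSO and 100% = 100 µM mitoxantrone; hits displace the dye from DNA and so lower well fluorescence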
* hit, by the source's call; x = no result given. Hits are enriched below; roughly 3.5% of the tested compounds scored in any of these assays.

SMILES	PRMT1 FP inh	TCR CD3 inh	rCAG RNA binder	SIAE primary	HTRA1 inh	mABHD4 FP	rCAG binder conf	DNA CAG counter
CCCCCCCCN1C(=O)N2Cc3cc(F)ccc3C2CS1(=O)=O (stereo unspecified)	1.7	x	-1.4	1.7	x	5.2	x	x
CCc1ccc(OC(C)C(=O)Nc2ccc(S(=O)(=O)Nc3nccs3)cc2)cc1 (stereo unspecified)	1.0	6.3	51.6*	2.7	-6.8	22.2	38.7*	14.1*
O=C(OC12CCCN(C1)/C(=C/c1cccc(Cl)c1)C2)c1ccc(Cl)cc1 (stereo unspecified)	-2.1	x	2.5	-3.5	x	-1.8	x	x
O=C(Nc1ccc(Cl)cc1)Nc1nnc(CSCc2ccc(Cl)cc2)s1	0.9	3.4	9.7	-0.6	-3.3	-1.3	x	x
Cc1ccc(NC(=S)N2CCN(Cc3ccccc3)CC2)cc1	-2.3	1.7	-2.9	1.5	-0.3	5.3	x	x
Cc1ccc(Cc2c(-c3ccc(C)cc3)nc3c(C)cc(Br)cn23)cc1	1.5	-4.2	41.4*	-2.7	x	-22.4	8.8	6.3*
N#CCC[C@H]1CC[C@]2(CCCN(Cc3cccc4ccccc34)C2)O1	-3.0	x	0.7	-4.0	x	0.8	x	x
COc1ccc([C@@H]2CC=C(C(=O)O)[C@H](c3cccc(Cl)c3)N2S(=O)(=O)c2ccc(C)cc2)cc1OC	0.0	3.4	38.9*	-3.4	-3.4	10.3	28.8	7.0*
Clc1ccc(/C=N/Nc2ncnc3nc[nH]c23)cc1	7.5	-0.6	2.7	1.7	2.8	-2.0	x	x
O=C(CCCSc1nc2ccccc2s1)Nc1nccs1	4.0	-4.2	-0.2	-1.9	-15.6	3.1	x	x
CC(c1ccccc1)N1C(=O)c2ccc(C(=O)Nc3ccccc3C(=O)O)cc2C1=O (stereo unspecified)	1.7	-6.5	80.9*	-35.2	-42.9	-43.6	86.9*	70.3*
Cc1ccc(OC(C)C(=O)Nc2ccc(S(=O)(=O)Nc3nccs3)cc2)cc1 (stereo unspecified)	1.8	6.9	37.6*	-7.9	-8.2	8.7	22.7	6.5*
CCC(CC)C1=NN2C(=N)/C(=C/c3ccc(OC(=O)c4ccco4)cc3)C(=O)N=C2S1	2.4	0.2	42.2*	-0.2	-3.7	0.7	46.4*	12.0*
Cc1cc(C)cc(Nc2cc(=O)n(C3CCCCC3)c(=O)[nH]2)c1	-5.3	6.5	4.9	-5.3	-2.2	2.2	x	x
C[C@@H]1[C@@H](O)C[C@@]2(C[C@H](O)c3cc(F)ccc3O2)O[C@H]1c1ccccc1Cl	-2.6	x	-1.4	-4.0	x	-10.9	x	x
COc1ccc(NC(=S)NCCc2ccccc2)c(C)c1	-2.4	1.3	-5.1	4.7	2.5	-2.0	x	x
Cc1ccc2c(c1)-c1c(cnn1CC(=O)NCCc1ccc(O)cc1)CO2	-1.3	x	1.6	1.1	x	3.1	x	x
Oc1c(/C=C/C=C/C=Nc2ccccc2)sc(=S)n1Cc1ccccc1	14.6	-29.8	45.7*	-10.9	x	-20.3	38.4*	19.8*
COC(=O)[C@]12C=CCN1[C@H](c1ccc(OC)c(OC)c1)c1c(c3ccccc3n1S(=O)(=O)c1ccc(C)cc1)C2	3.5	x	12.4	-4.1	x	-20.0	x	x
C[C@@H]1/C=C/CC(=O)N[C@H](c2ccc3ccccc3c2)[C@H](C)/C=C/CC(=O)N[C@@H]1c1ccc2ccccc2c1	5.8	x	12.1	-12.2	x	-29.8	x	x
CN(c1ccccc1)S(=O)(=O)c1ccc(C(=O)Nc2nnc(-c3ccco3)o2)cc1	1.6	3.0	42.2*	-5.3	-9.2	-4.8	35.7*	13.2*
COc1ccc(NS(=O)(=O)c2cc([N+](=O)[O-])ccc2NN=Cc2ccccc2OCC(=O)O)cc1	0.3	6.9	84.7*	-7.1	-15.7	6.0	88.4*	62.5*
CSC1=NSC2=NC(=O)/C(=C\c3ccc(OC(=O)c4ccco4)cc3)C(=N)N12	-3.8	-0.1	37.7*	-11.9	1.9	-8.1	42.8*	13.3*
FC(F)(F)c1ccccc1Cc1c(-c2ccc(Cl)cc2)nc2ccc(Cl)cn12	4.0	7.1	50.3*	-17.0	x	-8.5	31.9	7.7*
CN(CCc1ccccn1)C(=O)c1ccc(Sc2ccccc2Cl)c([N+](=O)[O-])c1	1.6	x	-0.1	-1.9	x	-2.1	x	x

Screening results as filed in PubChem BioAssay.
